Measured values: ChEMBL document CHEMBL1126086, “Structure-activity studies of potassium channel opening in pinacidil-type cyanoguanidines, nitroethenediamines, thioureas, and ureas” (J Med Chem, 1992)

Key:
[1] = organism: Rattus norvegicus; assay: Concentration required to cause 15% increase in [86Rb+] efflux from rat portal vein.; type: functional
How it was run: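 Rat portal vein, opened lengthwise, tension 500 mg, equilibrated 30 min in HEPES-buffered PSS (95% O2/5% CO2, 32 °C, pH 7.4), then loaded 80 min with 86RbCl (5 µCi/mL). Perfusate collected every 2 min; rate constant k from released vs. remaining tissue activity. Drug effect = peak k during application vs. basal k (6–10 min prior), as Δk %; n = 4–6.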

[2] = organism: Rattus norvegicus; assay: Concentration required to cause 50% inhibition of spontaneous activity in rat portal vein; type: functional; settings: for IC50: Rattus norvegicus
[3] = Ionisation constant (pKa1) due to protonation of the pyridyl ring; type: physicochemical; settings: read-out: pKa1
[4] = Ionisation constant (pKa2) due to […]; type: physicochemical; settings: read-out: pKa2
[5] = Ionisation constant (pKa2)

For CCC(C)(C)/N=C(\NC#N)Nc1cccnc1, the pEC15 [1] was 7.4, the IC50 [2] was 2 nM and the pKa [3] was 2.61. The pKa [4] was 12.2.

C[C@@H](/N=C(/S)Nc1ccncc1)C(C)(C)C.Cl showed a pEC15 [1] of 4.

Work on C[C@H](/N=C(/S)Nc1ccncc1)C(C)(C)C.Cl yielded a pEC15 [1] of 4, an IC50 [2] of 316 nM and a pKa [3] of 4.89. It also gave a pKa [4] of 13.

In the case of C[C@@H](/N=C(/NC#N)Nc1cccnc1)C(C)(C)C, the “Log IC50” value [2] is reported as -7.

Compound COc1cncc(N/C(=C/[N+](=O)[O-])N[C@H](C)C(C)(C)C)c1 has a pEC15 [1] of 4 and an IC50 [2] of 1580 nM.

With C[C@@H](N/C(=C\[N+](=O)[O-])Nc1cccnc1)C(C)(C)C the pEC15 [1] was 3.8 and the “Log IC50” value [2] was -6.

COc1cncc(N/C(=C/[N+](=O)[O-])N[C@@H](C)C(C)(C)C)c1 gave a pEC15 [1] of 6.5, an IC50 [2] of 15.8 nM and a pKa [3] of 1.86. It also gave a pKa [4] of 6.5.

With C[C@H](N/C(=N/c1ccncc1)NC#N)C(C)(C)C the pEC15 [1] was 4.4 and the IC50 [2] was 776 nM.

CC1(C)CSC(Nc2cccnc2)=N1 gave an IC50 [2] of 31600 nM.

CC(C)(C)CN/C(=C\[N+](=O)[O-])Nc1cccnc1 showed a pEC15 [1] of 4, an IC50 [2] of 1000 nM and a pKa2 [5] of 8.86.

Work on CC(C)N/C(=C\[N+](=O)[O-])Nc1cccnc1 yielded a pEC15 [1] of under 3.5 and an IC50 [2] of 31600 nM.

Compound CC1(C)CN=C(Nc2cccnc2)N1 has an IC50 [2] of over 10000 nM and a pKa [4] of 8.2.

With CC(C)(C)C1CSC(Nc2cccnc2)=N1 (centres undefined) the IC50 [2] was 20000 nM and the pKa [3] was 3.89.

For CC(C)(C)/N=C(\Cc1cccnc1)NC#N, the pEC15 [1] was 3.5, the IC50 [2] was 5010 nM and the pKa [3] was 2.71. The pKa [4] was over 14.

Work on C[C@@H](N/C(=N/c1ccncc1)NC#N)C(C)(C)C yielded a pEC15 [1] of 5.9 and an IC50 [2] of 33.9 nM.

Compound CC(N/C(=C\[N+](=O)[O-])Nc1cccc(C#N)c1)C(C)(C)C (centres undefined) has a pEC15 [1] of 4, an IC50 [2] of 316 nM and a pKa [4] of 8.88.

With CC(C)(C)CNC(=O)Nc1ccncc1.Cl the pEC15 [1] was 3.3, the IC50 [2] was 3160 nM and the pKa [3] was 5.46. For the same compound, the pKa [4] was over 14.

For CC(N/C(=C\[N+](=O)[O-])Nc1cccnc1)C(C)(C)C (centres undefined), the pEC15 [1] was 5.5, the IC50 [2] was 31.6 nM and the pKa [3] was 2.28. The pKa [4] was 9.03.

CC(C)(C)C/N=C(/S)Nc1cccnc1 gave a pEC15 [1] of 5, an IC50 [2] of 200 nM and a pKa [3] of 3.08. It also gave a pKa [4] of 13.1.

CC(C)(C)c1csc(Nc2cccnc2)n1 showed an IC50 [2] of 1000 nM and a pKa [3] of 3.57.

CC(C)(C)C1CN=C(Nc2cccnc2)N1 (centres undefined) showed an IC50 [2] of 3160 nM, a pKa [3] of 2.03 and a pKa [4] of 8.1.

In the case of CC(C)(C)/N=C(/NC#N)Nc1cccnc1, the pEC15 [1] is reported as 6.1 and the IC50 [2] is reported as 12.6 nM.

Compound CC(C)(C)CN/C(=C\[N+](=O)[O-])Nc1ccncc1 has a pEC15 [1] of under 3.5 and an IC50 [2] of 10000 nM.

CC(/N=C(/NC#N)Nc1cccnc1)C(C)(C)C (centres undefined) showed a pEC15 [1] of 6.3, a pKa [3] of 2.7 and a pKa [4] of 12.

For CCC(C)(C)/N=C(/S)Nc1cccnc1, the pEC15 [1] was 5.2 and the IC50 [2] was 200 nM.

Compound CC(/N=C(/S)Nc1cccnc1)C(C)(C)C (centres undefined) has a pEC15 [1] of 5.7, an IC50 [2] of 50.1 nM and a pKa [3] of 2.97. For the same compound, the pKa [4] was 13.2.

For CC(C)(C)CNC(=O)Nc1cccnc1, the pEC15 [1] was 4, the IC50 [2] was 2000 nM and the pKa [3] was 3.74. It also gave a pKa [4] of over 14.

For CC(C)(C)C(CO)/N=C(/S)Nc1cccnc1 (centres undefined), the pEC15 [1] was under 3.5 and the IC50 [2] was 3160 nM.

Work on CC(C)(C)C/C(=N/c1cccnc1)NC#N yielded a pEC15 [1] of 4.3, a pKa [3] of 2.23 and a pKa [4] of 11.3.

CC(C)(C)CN/C(=C\[N+](=O)[O-])NCc1cccnc1 showed a pEC15 [1] of under 3.5 and an IC50 [2] of 20000 nM.

Compound CCC(C)N1CCN=C1Nc1cccnc1 (centres undefined) has a pEC15 [1] of under 3 and an IC50 [2] of 100000 nM.

Compound CC(C)(C)CCN/C(=C\[N+](=O)[O-])Nc1cccnc1 has a pEC15 [1] of 3.5 and an IC50 [2] of 2000 nM.

Work on CC(C)(C)C/N=C(/NC#N)Nc1cccnc1 yielded a pEC15 [1] of 5.5, an IC50 [2] of 100 nM and a pKa [3] of 2.83. For the same compound, the pKa [4] was 11.8.

CC(N/C(=C\[N+](=O)[O-])Nc1ccncc1)C(C)(C)C (centres undefined) gave a pEC15 [1] of 3.3 and an IC50 [2] of 1000 nM.

O=[N+]([O-])/C=C(/Nc1cccnc1)NC1CCCCC1 showed a pEC15 [1] of 3.5 and an IC50 [2] of 3160 nM.

With CC(/N=C(/NC#N)Nc1cccnc1)C(C)(C)C (single isomer, unassigned) the “Log IC50” value [2] was -5.2.

With CC(N/C(=C\[N+](=O)[O-])Nc1cccnc1)C(C)(C)C (single isomer, unassigned) the pEC15 [1] was 5.8 and the “Log IC50” value [2] was -8.

With CC(N/C(=N\C#N)Nc1ccncc1)C(C)(C)C (centres undefined) [PINACIDIL ANHYDROUS] the pEC15 [1] was 5.7, the IC50 [2] was 63.1 nM and the pKa [3] was 4.81. It also gave a pKa [4] of 11.3.
